Compound activity: PubChem, The Scripps Research Institute Molecular Screening Center
NPY-Y2 PAM-ag: human NPY-Y2 potentiation or agonism, primary screen | P49146 | 220,000 compounds, 0.45% hits | AID 1359 | cells expressing NPY-Y2, potentiator/agonist read-out | activation, % at 3.6 µM; in the data active means activation above about 27%;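 further: cells stimulated with NPY near EC25 plus isoproterenol at EC100; 0% = vehicle plus submaximal agonist and 100% = vehicle plus saturating agonist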
NPY Y2 blocker: NPY-Y2 (human) receptor antagonism; inhibition, % at 2.7 µM; 140,000 compounds, 0.99% hits; AID 793; NPY-Y2 expressing cells, antagonist mode; in the data active means inhibition above about 17%;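 further: 0% = vehicle with agonist challenge and 100% = reference antagonist with challenge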
NPY-Y1 antag: NPY-Y1 (human) receptor antagonism | AID 1040 | 200,000 compounds, 1% hits | HEK293-CNG Y1 cells, membrane potential fluorescence; NPY at EC95, then isoproterenol | inhibition, % at 3.6 µM;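 active means inhibition above the campaign mean inhibition of all tested compounds plus 3 SD, cut at about 20% in these data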;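 further: 0% = DMSO wells given NPY plus isoproterenol and 100% = isoproterenol alone without NPY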
Target sequence (P25929 whole entry, looked up): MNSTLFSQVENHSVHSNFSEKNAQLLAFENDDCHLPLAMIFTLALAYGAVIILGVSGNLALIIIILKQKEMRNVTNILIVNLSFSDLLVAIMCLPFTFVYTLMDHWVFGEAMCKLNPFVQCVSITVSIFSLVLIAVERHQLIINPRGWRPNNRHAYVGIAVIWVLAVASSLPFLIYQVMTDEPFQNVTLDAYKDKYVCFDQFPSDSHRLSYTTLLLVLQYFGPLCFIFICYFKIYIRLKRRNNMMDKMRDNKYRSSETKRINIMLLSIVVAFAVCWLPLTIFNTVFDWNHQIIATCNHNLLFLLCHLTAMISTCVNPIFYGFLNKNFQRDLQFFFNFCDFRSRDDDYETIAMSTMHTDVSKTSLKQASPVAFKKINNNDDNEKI
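Material: HEK293 cells with Y1 receptor plus CNG channel; times: compound incubation 1 h at room temperature, readout 45 min post-stimulation; signal: fluorescence, membrane potential probe; read-out basis: fluorescence ratio normalized to % inhibition between controls; benchmarks: full-block control isoproterenol-only wells, zero-block control NPY plus isoproterenol wells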
NPY1 pot ag: human NPY-Y1 potentiation or agonism, primary screen. NPY-Y1 expressing cells, potentiator/agonist activation. 220,000 compounds, 0.37% hits. activation, % at 3.6 µM; in the data active means activation above about 33%, passing the limit was not always enough;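 further: cells stimulated with NPY at EC10 then isoproterenol at EC100; 0% = low agonist plus stimulus and 100% = saturating agonist plus stimulus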
NPY-Y1 antag ct: antagonizes human NPY-Y1, counter-screen to NPY-Y2 antagonists. shares compounds with NPY Y2 blocker. cell-based NPY-Y1 antagonism counterscreen. inhibition, % at 3.6 µM. 710 compounds, 19% hits. AID 1256; in the data active means inhibition above about 20%;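 further: cells challenged with NPY then isoproterenol with cAMP sensed through a CNG channel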
NPY-Y2 ant conf: human NPY-Y2 antagonism, confirmation; 710 compounds, 32% hits; HEK293 NPY-Y2 CNG channel, membrane potential fluorescence; inhibition, % at 2.8 µM; shares compounds with NPY Y2 blocker;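 active means mean inhibition of triplicate wells above the hit cutoff set in the primary screen, cut at about 17% in these data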;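 further: 0% = DMSO with NPY challenge and 100% = BIIE0246 high control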
* marks the source's active call; other numbers are inactive results; . = not tested or not shown. The list is not random: actives were taken first. Their share in the collection is about 1.9%.

SMILES	NPY-Y2 PAM-ag	NPY Y2 blocker	NPY-Y1 antag	NPY1 pot ag	NPY-Y1 antag ct	NPY-Y2 ant conf
COc1ccc2sc(N3C(=O)CC(Cc4cccc(C)c4)C3=O)nc2c1 (stereo not given)	-27	27*	11	-25	12	9
N/C(=N\OC(=O)c1ccc(Cl)cc1)c1ccc(Cl)cc1	3	0	7	2	.	.
Cc1cc(Nc2cccc(F)c2)nc(-c2ccccc2O)n1	42*	-5	-9	40*	.	.
COc1cccc(OCc2nc(-c3ccc(Br)o3)no2)c1	-34	.	15	-35	.	.
O=C1OCCC1Sc1nc2cc(Cl)ccc2s1 (stereo not given)	-24	23*	16	-21	10	12
Cc1cccc(-c2nnc(SCc3ccc(C#N)cc3)n2Cc2ccco2)c1	-5	20*	14	-3	9	5
C=CCNc1nc(N2CCCC2)nc2ccccc12	4	20*	11	-33	19	19*
Cc1cc(C)n(-c2nc(C)nc(N)n2)n1	15	20*	6	8	6	1
CCc1cc(CNC(=O)CCc2nnc(CCCc3ccccc3)o2)on1	7	.	8	-2	.	.
CN(C)CCCSc1nc(-c2ccccc2)nc2c1CCC2	-13	21*	20	-65	16	23*
O=c1ccc2ccc(OCc3nnc(-c4ccccc4Br)o3)cc2o1	-6	13	6	-31	.	.
COc1cc(-c2cc(C(=O)Nc3c(Cl)cc(Cl)cc3Cl)c3ccccc3n2)cc(OC)c1OC	-24	40*	0	-34	49*	73*
O=S(=O)(Nc1ccc2c(c1)OCCO2)c1cnc[nH]1	7	1	0	3	.	.
O=C(COC(=O)c1ccc(O)cc1)Nc1ccccc1-c1ccccc1	-2	6	2	-4	.	.
C/C=C/Cn1c(SCc2ccc(C)cc2)nc2c1c(=O)[nH]c(=O)n2C	-16	26*	8	-8	22*	42*
CCc1ccc(S(=O)(=O)NC(=S)NC2CCCCC2)cc1	-11	.	-1	-40	.	.
N/C(=N\OC(=O)COc1ccccc1Cl)c1ccc(Cl)cc1	-24	18*	8	-23	6	10
CC(COc1cccc2ccccc12)CN1CCN(C)CC1 (stereo not given)	1	17*	0	-1	7	7
Cc1ccc(OCC(=O)Nc2cc(S(=O)(=O)N3CCOCC3)ccc2Cl)c([N+](=O)[O-])n1	6	.	.	-11	.	.
O=C(O)CCn1c(=S)n(CCC(=O)O)c2ccccc21	8	.	.	-3	.	.
Cc1ccc(-c2cc(C(=O)Nc3ccc4c(c3)OCCO4)c3ccccc3n2)cc1	-81	27*	18	-79	18	39*
CCOc1ccc(N(CC(=O)NC2CCCC(C)C2C)S(=O)(=O)c2c(C)noc2C)cc1 (stereo not given)	14	20*	7	-7	4	6
CC/C(=N\OC(=O)c1ccc(OC(C)C)cc1)c1ccc(C)cc1	-18	20*	12	-12	10	14
C=CCn1c(SC2CCOC2=O)nc2scc(C3CC3)c2c1=O (stereo not given)	-22	45*	12	-5	30*	81*
C/C(=N\N=C(/N)SC1CC(=O)N(c2ccccc2)C1=O)c1cccs1 (stereo not given)	14	1	2	9	.	.
SMILES	NPY-Y2 PAM-ag	NPY Y2 blocker	NPY-Y1 antag	NPY1 pot ag	NPY-Y1 antag ct	NPY-Y2 ant conf
CN(C)CCCNS(=O)(=O)c1ccc(N2CCC(c3ccc(Cl)cc3)=N2)cc1	7	18*	0	3	6	14
Cc1[nH]c2ccccc2c1/C=N/NC(=O)c1cccc(S(=O)(=O)Nc2ccccc2Cl)c1	12	0	-2	-11	.	.
COc1ccc(NC(=O)COC(=O)c2c3c(nc4ccccc24)CCCC3)cc1	-21	21*	13	-30	9	6
CSc1nc(N)n2nc(-c3ccc(Cl)cc3)cc2n1	3	.	.	21	.	.
O=C(OCc1ccccc1)c1cn(-c2ccccc2)nc1-c1ccncc1	-9	5	9	-22	.	.
c1ccc(-c2ccc(-c3cnc4n3CCCCC4)cc2)cc1	-15	24*	13	-31	9	17
CCCCCCNc1c([N+](=O)[O-])c(=O)sc2ccccc12	1	.	-1	-2	.	.
